Screening data: PubChem, Broad Institute
Sampled rows, rich in hits. Any-hit rate of the full collection: about 3.7%.
ERAP1 inh – human ERAP1 aminopeptidase inhibitors, primary screen, biochemical, single point, plate reader | inhibition, % at 10.7 µM | Endoplasmic reticulum aminopeptidase 1 (Homo sapiens), Q9NZ08 | 340,000 tested, 0.15% active | recombinant ERAP1, Leu-AMC fluorescence, 60 min | AID 652197, 2013;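 active = mean replicate inhibition of at least 30%, or all replicates individually reaching that 30% level; inactive = mean below 30% and not every replicate reaching it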;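 also: 0% = neutral control wells and 100% = L-leucinethiol positive control wells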
FGF22 binding – binders of human FGF22 protein, primary screen, FGF22 synaptogenesis inhibitor project, biophysical, thermal shift, single point | Fibroblast growth factor 22 (Homo sapiens), Q9HCT0 | recombinant FGF22 thermal shift, SYPRO orange fluorescence; percent of sucrose octasulfate shift, DMSO zero | 340,000 tested, 1.5% active | activity (Tm shift, normalised), % at 9.99 µM;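 active = mean Tm shift, scaled 0 neutral to 100 positive control, at about 1.3% or above, every replicate too, limit read from the data; inconclusive = no clear call, values can overlap the other calls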
CFTR F508del cor – F508del CFTR correction, initial screen, CFBE line, single point | CFBE cells, YFP halide quenching; stimulated with forskolin plus potentiator P3; % fluorescence drop versus neutral controls | AID 720511, 2013 | activity (quench increase), % at 7.58 µM | 350,000 tested, 0.36% active;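 active = mean added fluorescence quench of at least 8% versus neutral control, with both replicates also reaching 8%; inconclusive = only one of the mean or replicate conditions met; inactive = mean below 8% and not both replicates reaching 8%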;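 also: cells transiently co-express mutant CFTR-F508del with the halide-sensitive YFP; corrector assay measuring rescue of mutant channel to the surface after 24 h compound exposure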
E-selectin induc – E-selectin induction in HUVECs, primary screen, imaging, HUVEC, immunofluorescence imaging, single point; 260,000 tested, 0.37% active; AID 686992, 2013; normalized: neutral wells 0, TNF-alpha wells 100; P16581; activation, % at 7.58 µM;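 active = mean E-selectin-positive cell signal at least 10% of the positive control, reached in at least 60% of replicates, without over 20% cell loss; inconclusive = no rule given, readout overlaps actives, possibly toxicity-flagged; inactive = the rest, including those meeting only one limit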
Target sequence (P16581 whole entry, looked up): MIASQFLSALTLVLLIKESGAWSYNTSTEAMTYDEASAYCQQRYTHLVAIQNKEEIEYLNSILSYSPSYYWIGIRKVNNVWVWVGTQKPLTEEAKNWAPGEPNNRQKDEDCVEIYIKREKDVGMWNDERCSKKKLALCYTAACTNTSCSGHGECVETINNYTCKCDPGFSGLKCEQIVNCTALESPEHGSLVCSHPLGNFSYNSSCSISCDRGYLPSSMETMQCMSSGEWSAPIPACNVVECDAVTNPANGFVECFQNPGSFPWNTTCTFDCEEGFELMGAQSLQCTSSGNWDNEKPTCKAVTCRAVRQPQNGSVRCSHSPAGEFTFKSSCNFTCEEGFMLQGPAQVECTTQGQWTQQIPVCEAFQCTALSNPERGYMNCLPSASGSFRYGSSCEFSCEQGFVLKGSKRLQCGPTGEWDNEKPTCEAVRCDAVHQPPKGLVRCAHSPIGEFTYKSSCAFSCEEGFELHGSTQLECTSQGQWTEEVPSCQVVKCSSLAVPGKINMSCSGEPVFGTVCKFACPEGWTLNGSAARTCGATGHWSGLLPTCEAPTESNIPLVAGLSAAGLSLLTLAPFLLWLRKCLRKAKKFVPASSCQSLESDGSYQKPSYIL
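Test system: HUVEC | Signal: Immunofluorescence imaging | Read-out: Percent E-selectin-positive cells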
DENV2 CPE – inhibitors of DENV2 cytopathic effect, primary screen, cell-based, plate reader, single concentration; AID 651640, 2012; CPE inhibition, % at 9.99 µM; 350,000 tested, 1.7% active; DENV2-infected cells, cytopathic effect rescue; in the data active = CPE inhibition above about 20%, passing the limit was not always enough; inconclusive = no clear call, values can overlap the other calls; tested in BHK-21 cells;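 also: 0% = median of neutral control wells and 100% = median of positive control wells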
The depositor's hits bear a star; u = inconclusive; x = no result given; ! = a repeat was not active.

SMILES | ERAP1 inh | FGF22 binding | CFTR F508del cor | E-selectin induc | DENV2 CPE
CCCCC(=O)NC(c1ccc(C(C)C)cc1)c1ccc2cccnc2c1O (stereo not drawn) | 1 | 0 | -5 | 0 | -6
COc1ccc(NC(=O)c2ccc(OCC3CCCO3)cc2)cc1OC (stereo not drawn) | 4 | 0 | 8.8* | 1 | 0
Cc1noc(C)c1NC(=O)Nc1ccc2c(c1)C(=O)N([C@@H](C)CO)C[C@H](C)[C@@H](CN(C)C(=O)Nc1c(C)noc1C)O2 | 1 | 0 | 1 | 0 | 1
O=S(=O)(c1ccc(F)cc1)N1CC[C@@H]2[C@H](CO)Nc3ccc(Br)cc3[C@@H]21 | x | 0 | 1 | 0 | x
Nc1ccccc1Nc1cc(-c2ccccc2)nn1-c1cccc(Cl)c1 | 0 | 0 | 1 | x | 20*
CCC(=O)N1CC2(C1)[C@@H](c1ccccc1)[C@@H](CO)N2C(=O)c1cccnc1 | -2 | 0 | -4 | 0 | 29*
COc1ccc(NS(=O)(=O)c2ccc(NC(=S)NCC3CCCO3)cc2)cc1 (stereo not drawn) | -2 | 0 | -2 | -1 | u
COc1ccc(S(=O)(=O)Nc2ccc3c(c2)C(=O)N([C@@H](C)CO)C[C@@H](C)[C@H](CN(C)Cc2ccc(Oc4ccccc4)cc2)O3)cc1 | -3 | -1 | 10* | 0 | -3
O=C(O)c1cc(N2CCCCC2)nc2ccccc12 | 0 | 43* | 3 | 0 | 0
O=C(c1cc(-c2cccc(O)c2)on1)N1CCN(C(c2ccccc2)c2ccccc2)CC1 | 1 | 0 | 3 | x | 17
COc1ccc(S(=O)(=O)Nc2ccc3c(c2)C(=O)N([C@@H](C)CO)C[C@H](C)[C@@H](CN(C)C(=O)Cc2ccccc2)OCCCC[C@H](C)O3)cc1 | -2 | -1 | 1 | 0 | 68*
